Measurements: ChEMBL document CHEMBL1122311, “beta-Adrenergic antagonists with multiple pharmacophores: persistent blockade of receptors” (J Med Chem, 1983)

Key:
[1] = target: T1, Adrenergic receptor beta (Rattus norvegicus) (UniProt P18090+P10608+P26255); experiment: % specific binding blocked by the compound fraction of 2.6(x10E-6) in beta adrenergic receptor from lung membranes, after serial wash; assay type: tissue-based
Outline: (§1)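 Rat heart or lung membranes (ca. 500 or 150 μg protein) preincubated with compound 1 h at 30 °C, centrifuged, then washed five times (resuspend in buffer, 10 min at 30 °C, centrifuge). Residual specific (–)-[³H]dihydroalprenolol binding (5 nM, 20 min, 30 °C, 50 mM Tris/10 mM MgCl₂ pH 7.4; nonspecific defined with 10 μM (±)-alprenolol) compared with washed untreated membranes; percent inhibition, ≥2 experiments in triplicate.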

[2] = target: T1, Adrenergic receptor beta (Rattus norvegicus); experiment: % specific binding blocked by the compound fraction of 2.6(x10E-6) in beta adrenergic receptor from heart membranes, after serial wash; outline: as §1
[3] = target: T1, Adrenergic receptor beta (Rattus norvegicus); experiment: % specific binding blocked by the compound fraction of 5.6(x10E-6) in beta adrenergic receptor from lung membranes, after serial wash; assay type: tissue-based; outline: as §1
[4] = target: T1, Adrenergic receptor beta (Rattus norvegicus); experiment: % specific binding blocked by the compound fraction of 5.6(x10E-6) in beta adrenergic receptor from heart membranes, after serial wash; outline: as §1
[5] = target: T1, Adrenergic receptor beta (Rattus norvegicus); experiment: % specific binding blocked by the compound fraction of 5.6 (1x10E- 5) in beta adrenergic receptor from heart membranes, after serial wash; outline: as §1
[6] = target: T1, Adrenergic receptor beta (Rattus norvegicus); experiment: % specific binding blocked by the compound fraction of 5.6 (1x10E- 5) in beta adrenergic receptor from lung membranes, after serial wash; assay type: tissue-based; outline: as §1
[7] = target: T1, Adrenergic receptor beta (Rattus norvegicus); experiment: % specific binding blocked by the compound fraction of 2.6 (1x10E- 5) in beta adrenergic receptor from lung membranes, after serial wash; assay type: tissue-based; outline: as §1
[8] = target: T1, Adrenergic receptor beta (Rattus norvegicus); experiment: % specific binding blocked by the compound fraction of 2.6 (1x10E- 5) in beta adrenergic receptor from heart membranes, after serial wash; outline: as §1

Binding [1] [%] | Binding [2] [%] | Binding [3] [%] | Binding [4] [%] | Binding [5] [%] | Binding [6] [%] | Binding [7] [%] | Binding [8] [%] | Structure (SMILES)
68 | 26 | – | – | – | – | – | – | C=CCc1ccccc1OCC(O)CNC(C)COCC(C)OCC(C)OCC(C)N(CC(O)COc1ccccc1CC=C)CC(O)COc1ccccc1CC=C (configuration not stated)
77 | 42.5 | – | – | – | – | – | – | C=CCc1ccccc1OCC(O)CNC(C)COCC(C)OCC(C)OCC(C)NCC(O)COc1ccccc1CC=C (configuration not stated)
14 | 3.8 | 0 | 0 | – | – | – | – | C=CCc1ccccc1OCC(O)CNC(C)COC(C)COC(C)COCC(C)N (configuration not stated)
– | – | – | – | 0 | 0 | 0 | 0 | CC(N)COCC(C)OCC(C)OCC(C)N (configuration not stated)
